Assay outcomes deposited in PubChem BioAssay by Sanford-Burnham Center for Chemical Genomics.
This is a sample that favours compounds with a hit; in the whole collection about 0.77% have one here.
mIAP block: inhibitors of mouse IAP, primary screen, biochemical, luminescence, uHTS | purified mouse IAP, CDP-Star luminescence, 30 min | inhibition, % at 10 µM | actives 0.2% (n = 330,000);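 active = inhibition of at least 40% at 10 µM in the primary screen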;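 also: plate controls were DMSO with enzyme for no effect and no enzyme wells for full effect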
mIAP act: activators of mouse IAP, primary screen, biochemical, luminescence, uHTS | intestinal alkaline phosphatase [Mus musculus] | activation factor at 10 µM | AID 2805, 2010 | actives 0.24% (n = 330,000) | muIAP, CDP-Star luminescence, 30 min; stronger effect = higher value; 1 = vehicle-only enzyme signal, 0 = enzyme-free wells;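 active = activation factor of at least 2 at 20 µM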
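System: mouse IAP enzyme. Reagent: CDP-Star chemiluminescent phosphatase substrate. Benchmarks: DMSO wells, no-enzyme wells. Times: 30 min enzyme-substrate-compound incubation at room temperature. Detection: luminescence from enzymatic CDP-Star hydrolysis. Doses: test compounds delivered from DMSO solution.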
hIAP inh: human IAP inhibitors, primary screen, biochemical, luminescence, uHTS | actives 0.12% (n = 330,000) | AID 2544, 2010 | purified IAP, CDP-Star luminescence, 30 min | Intestinal-type alkaline phosphatase (Homo sapiens), P09923 | inhibition, % at 10 µM;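 active = inhibition reaching a set limit with compound at 10 µM in the primary screen, cut at about 35% in these data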;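 also: plate controls were DMSO wells with enzyme for no effect and no-enzyme buffer wells for full effect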
Target sequence (P09923 whole entry, looked up): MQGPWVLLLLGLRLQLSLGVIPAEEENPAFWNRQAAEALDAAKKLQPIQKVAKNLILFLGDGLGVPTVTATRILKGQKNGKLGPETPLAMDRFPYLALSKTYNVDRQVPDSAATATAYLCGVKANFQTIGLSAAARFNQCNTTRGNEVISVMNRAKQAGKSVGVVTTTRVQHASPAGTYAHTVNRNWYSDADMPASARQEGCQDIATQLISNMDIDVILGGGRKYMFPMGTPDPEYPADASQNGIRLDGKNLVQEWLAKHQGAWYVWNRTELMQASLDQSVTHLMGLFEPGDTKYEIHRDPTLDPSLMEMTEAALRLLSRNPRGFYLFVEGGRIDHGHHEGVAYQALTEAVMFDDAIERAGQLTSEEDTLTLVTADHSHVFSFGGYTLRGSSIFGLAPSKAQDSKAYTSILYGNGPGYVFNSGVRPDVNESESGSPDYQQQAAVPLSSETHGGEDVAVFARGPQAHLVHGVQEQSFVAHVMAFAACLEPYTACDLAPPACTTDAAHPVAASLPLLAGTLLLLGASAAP
bIAP inh: bovine intestinal alkaline phosphatase inhibitors, primary screen, selectivity assay for TNAP inhibitor project, biochemical, bovine IAP, CDP-star luminescence | alkaline phosphatase, intestinal [Bos taurus] | purified bovine IAP, 30 min | inhibition, % at 20 µM | 190,000 tested, under 10 active;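 active = over 50% inhibition of intestinal alkaline phosphatase at 20 µM in the single-dose screen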
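System: purified bovine intestinal alkaline phosphatase (IAP) enzyme; Input: IAP diluted 1/65,000,000 in the well; Measured by: CDP-star luminescence signal; Compound dosing: 20 µM single dose; Incubation: 30 min reaction at room temperature.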
bIAP activator: bovine intestinal alkaline phosphatase activators, primary screen, biochemical, bovine IAP, CDP-star luminescence; alkaline phosphatase, intestinal [Bos taurus]; purified bovine IAP, 30 min; stronger effect = higher value; fold of DMSO-control signal, blank-subtracted; activation factor at 20 µM; actives 0.17% (n = 200,000);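 active = activation factor of 2 or more at 20 µM, a signal rise over negative controls twice the positive control's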
hIAP activ: human IAP activators, primary screen, biochemical, luminescence, uHTS; Intestinal-type alkaline phosphatase (Homo sapiens), P09923; purified human IAP, CDP-Star luminescence, 30 min; stronger effect = higher value; 1 = vehicle-only enzyme, 0 = enzyme-free background; activation factor at 10 µM; actives 0.16% (n = 330,000); AID 2524, 2010;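 active = activation factor of the enzyme at least 2-fold when tested at 20 µM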
mIAP inh conf: inhibitors of mouse IAP, confirmation, biochemical, luminescence, single concentration | shares compounds with mIAP block | purified mouse IAP, CDP-Star luminescence, 30 min | inhibition, % at 10 µM | actives 4.7% (n = 11,000) | AID 434971, 2010;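 active = inhibition of at least 40% at 10 µM in either of the two replicates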;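 also: plate controls were DMSO wells with enzyme for no effect and buffer wells lacking enzyme for full effect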
* = called active by the depositor; i = inactive; . = not tested or not shown.

SMILES	mIAP block	mIAP act	hIAP inh	bIAP inh	bIAP activator	hIAP activ	mIAP inh conf
O=C(Nc1ccc(Cl)cc1)N[C@@H]1c2c(ccc3ccccc23)OC[C@@H]1CO	i	13*	-11	-11	1.1	1.1	-385
COc1ccc(NC(=O)Nc2ccc3c(c2)C(=O)N([C@H](C)CO)C[C@H](C)[C@@H](CN(C)S(=O)(=O)c2cccs2)O3)cc1	-175	2.7*	-4	.	.	1	-110
Cc1ccc(S(=O)(=O)Nc2ccc(O)c(Sc3ncn[nH]3)c2)cc1	50*	0.5	-4	1	1	1	65*
CN1CCN(S(=O)(=O)c2ccc3[nH]c(=O)oc3c2)CC1	43*	0.57	14	19	0.8	0.86	59*
COc1ccccc1CNc1ncc(-c2ccccc2)n1C	2	0.97	-31	.	.	1.3	.
S=c1[nH]nc(-c2ccc(Cl)cc2)n1/N=C/C=C/c1ccco1	56*	0.44	-15	.	.	1.2	58*
C=CCN=c1scc(-c2ccco2)n1/N=C/c1ccc(O)c(O)c1O	59*	0.41	8	.	.	0.92	68*
Oc1ccc(/C=N/Nc2cc(N3CCCC3)nc(N3CCCC3)n2)cc1O	68*	0.32	0	-3	1	1	76*
FC(F)Oc1ccc(NC(=S)NC2CCSc3ccccc32)cc1 (configuration not stated)	-406	5.1*	-46	.	.	1.5	-175
COc1ccc(NC(=O)NC2CCCc3ccccc32)c(OC)c1 (configuration not stated)	-13	1.1	-4	.	.	1	.
Cc1cc(-c2nc3c4c5c(sc4[nH]c(=O)n3n2)CCC5)c(C)o1	49*	0.51	-12	-4	1	1.1	66*
Cc1cc(C)cc(NC(=O)Cn2c(-c3ccccc3Cl)nc3ccccc32)c1	-179	2.8*	-10	-13	1.1	1.1	-148
CCCCn1nc(C(=O)N(C)C2CCCCC2)c2ccccc2c1=O	-6	1.1	-4	.	.	1	.
Cn1cc(/C=C(\NC(=O)c2ccccc2Cl)C(=O)NCCCN2CCOCC2)c2ccccc21	-1	1	-9	.	.	1.1	.
Cc1ccc(S(=O)(=O)/N=C2/NC(=O)/C(=C\c3cc(Br)cc(Br)c3O)S2)cc1	43*	0.57	3	.	.	0.97	49*
O=C(NCc1ccccc1)Nc1cccc2ccccc12	-65	1.6	-10	-8	1.1	1.1	.
Cc1nn(C)c(C)c1NC(=O)Nc1cccc(C(F)(F)F)c1	-4	1	-6	6	0.9	1.1	.
Cc1ccc(NC(=S)NC2CCSc3ccccc32)cc1C (configuration not stated)	-375	4.7*	-35	.	.	1.3	-172
CCOc1ccc(N(CCCCO)C(=S)NC(=O)c2ccc(C)c(Br)c2)cc1	12	0.89	8	-12	1.1	0.92	.
CN(C)c1nc(NC(C)(C)C)nc(SCC(=O)Nc2ccccc2)n1	-16	1.2	5	-7	1.1	0.95	.
CCc1nn(CC(=O)NC2CCN(Cc3ccccc3)CC2)c(=O)c2cc3cc(F)ccc3n12	-1	1	12	.	.	0.88	.
COc1ccc(OC)c(S(=O)(=O)Nc2ccc(O)c(Sc3ncn[nH]3)c2)c1	50*	0.5	17	13	0.9	0.83	52*
Cc1cc(C)c(C)c(S(=O)(=O)N2CCN(C(=O)c3ccccc3OCc3c(C)noc3C)CC2)c1C	-9	1.1	-4	.	.	1	.
O=C(N/C=C/c1ccccc1)Nc1ccc(Cl)cc1	-295	4*	5	8	0.9	0.95	-171
O=C1/C(=C/c2ccco2)SC(=S)N1CC1CCCO1 (configuration not stated)	48*	0.52	14	.	.	0.86	54*
SMILES	mIAP block	mIAP act	hIAP inh	bIAP inh	bIAP activator	hIAP activ	mIAP inh conf
O=C(NNc1c2ccccc2nc2ccccc12)c1ccccc1O	17	0.83	12	-2	1	0.88	.
CC(C)n1c(O)c(N=NC(=O)Cc2csc(N3CCOCC3)n2)c2ccccc21	8	0.92	11	-5	1.1	0.89	.
Cc1ccccc1NC(=O)NCC1CCN(c2ccc(S(=O)(=O)N3CCOCC3)cc2)CC1	-50	1.5	-9	.	.	1.1	.
COc1cc(NS(=O)(=O)c2ccc(NC(=S)NC(=O)/C=C/c3ccco3)cc2)ncn1	42*	0.58	10	-3	1	0.9	64*
CCCCn1c(N)c(N(CC(C)C)C(=O)c2ccc([N+](=O)[O-])o2)c(=O)[nH]c1=O	-15	1.1	-4	.	.	1	.
O=C(c1ccc(Cl)cc1)N(Cc1cccs1)C1CCS(=O)(=O)C1 (configuration not stated)	-1	1	-2	1	1	1	.
